# In ChEMBL document CHEMBL4145441, “Discovery of N-(5-((5-chloro-4-((2-(isopropylsulfonyl)phenyl)amino)pyrimidin-2-yl)amino)-4-methoxy-2-(4-methyl-1,4-diazepan-1-yl)phenyl)acrylamide (CHMFL-ALK/EGFR-050) as a potent ALK/EGFR dual kinase inhibitor capable of overcoming a variety of ALK/EGFR associated drug resistant mutants in NSCLC” (Eur J Med Chem, 2017):
# pIC50: −log10 of the molar value. Calls of active or inactive are those of the source. The calls are words filed in the database; no cut-off is given here.
# Experiments:
# [1] = target: Epidermal growth factor receptor (Homo sapiens, UniProt P00533, L858R); assay: Inhibition of recombinant human GST-tagged EGFR L858R mutant expressed in Baculovirus expression system using Tyr 4 peptide as substrate after 1 hr in presence of ATP by Z-LYTE assay
# [2] = target: Epidermal growth factor receptor (Homo sapiens, UniProt P00533, L858R/T790M); assay: Inhibition of recombinant human GST-tagged EGFR L858R/T790M mutant expressed in Baculovirus expression system using Tyr 4 peptide as substrate after 1 hr in presence of ATP by Z-LYTE assay
# [3] = target: ALK tyrosine kinase receptor (Homo sapiens, UniProt Q9UM73); assay: Inhibition of recombinant human wild-type GST-tagged ALK expressed in Baculovirus expression system using Tyr 1 peptide as substrate after 1 hr by Z-LYTE assay
# [4] = target: ALK tyrosine kinase receptor (Homo sapiens, UniProt Q9UM73, F1174L); assay: Inhibition of recombinant human N-terminal GST/His6-fused ALK F1174L mutant expressed in Sf9 insect cells using Tyr 1 peptide as substrate after 1 hr by Z-LYTE assay
# [5] = Antiproliferative activity against mouse BAF3 cells after 72 hrs by CellTiter-Glo assay; assay type: cell-based
# [6] = target: T1, Epidermal growth factor receptor (Homo sapiens, UniProt P00533); assay: Inhibition of TEL-fused EGFR (unknown origin) expressed in mouse BAF3 cells assessed as decrease in cell proliferation after 72 hrs by CellTiter-Glo assay; assay type: cell-based
# [7] = system: Epidermal growth factor receptor (Homo sapiens), P00533 [T790M]; assay: Inhibition of TEL-fused EGFR T790M mutant (unknown origin) expressed in mouse BAF3 cells assessed as decrease in cell proliferation after 72 hrs by CellTiter-Glo assay; assay type: cell-based
# [8] = system: Epidermal growth factor receptor (Homo sapiens), P00533 [L858R,T790M,C797S]; assay: Inhibition of full length EGFR L858R/T790M/C797S mutant (unknown origin) expressed in mouse BAF3 cells assessed as decrease in cell proliferation after 72 hrs by CellTiter-Glo assay; assay type: cell-based
# NCI-H1975 [9] = assay: Antiproliferative activity against human NCI-H1975 cells harboring EGFR L858R/T790M mutant after 72 hrs by CellTiter-Glo assay; assay type: functional; settings: NCI-H1975, 72 h
# In short: (§1)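 Antiproliferative GI50 against H1975 and H3122 cells; each GI50 value obtained from triplicate testing.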
# HCC827 = assay: Antiproliferative activity against human HCC827 cells harboring EGFR del19 mutant after 72 hrs by CellTiter-Glo assay; assay type: functional; settings: HCC827, 72 h
# NCI-H3255 = assay: Antiproliferative activity against human H3255 cells harboring EGFR L858R mutant after 72 hrs by CellTiter-Glo assay; assay type: functional; settings: NCI-H3255, 72 h
# NCI-H3122 [10] = assay: Antiproliferative activity against human NCI-H3122 cells harboring EML4-fused ALK varian1 after 72 hrs by CellTiter-Glo assay; assay type: functional; settings: NCI-H3122, 72 h; in short: as §1
# NCI-H2228 = assay: Antiproliferative activity against human NCI-H2228 cells harboring EML4-fused ALK varian3 after 72 hrs by CellTiter-Glo assay; assay type: functional; settings: NCI-H2228, 72 h
# [11] = Antiproliferative activity against CHO cells after 72 hrs by CellTiter-Glo assay; assay type: cell-based, Cricetulus griseus; settings: chinese hamster
# [12] = AUC (0 to infinity) in Sprague-Dawley rat at 1 mg/kg, iv; assay type: ADME, organism-based; parameters: dose 1 mg/kg, route intravenous, time infinity; settings: in vivo
# In short: (§2)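 Rats dosed once intravenously at 1 mg/kg or orally at 10 mg/kg. Plasma exposure parameters derived: AUC0-t, AUC0-∞, MRT(0-t), Cmax, Tmax, T1/2 and oral bioavailability (F%). Values reported as mean ± spread.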
# [13] = MRT (0 to t) in Sprague-Dawley rat at 1 mg/kg, iv; assay type: ADME, organism-based; settings: in vivo
# In short: (§3)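 Pharmacokinetics in rats given a single dose either intravenously at 1 mg/kg or orally at 10 mg/kg. Plasma parameters derived include AUC0-t, AUC0-∞, MRT(0-t), Cmax, Tmax, T1/2 and oral F (%).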
# [14] = Tmax in Sprague-Dawley rat at 1 mg/kg, iv; assay type: ADME, organism-based; settings: in vivo; in short: as §3
# [15] = AUC (0 to infinity) in Sprague-Dawley rat at 10 mg/kg, po; assay type: ADME, organism-based; parameters: dose 10 mg/kg, route oral, time infinity; settings: in vivo; in short: as §2
# [16] = MRT (0 to t) in Sprague-Dawley rat at 10 mg/kg, po; assay type: ADME, organism-based; settings: in vivo; in short: as §3
# [17] = target: T1, Epidermal growth factor receptor; assay: Inhibition of EGFR in human NCI-H1975 cells assessed as inhibition of ERK-1/2 phosphorylation at Thr202/Tyr204 residues at 30 nM after 4 hrs by immunoblotting method; assay type: cell-based
# [18] = target: T1, Epidermal growth factor receptor; assay: Inhibition of EGFR in human PC9 cells assessed as inhibition of ERK-1/2 phosphorylation at Thr202/Tyr204 residues at 30 nM after 4 hrs by immunoblotting method; assay type: cell-based
# [19] = target: T1, Epidermal growth factor receptor; assay: Inhibition of EGFR phosphorylation at Y1068 in human A549 cells at 300 nM after 4 hrs by immunoblotting method; assay type: cell-based
# [20] = target: T1, Epidermal growth factor receptor; assay: Inhibition of EGFR in human A549 cells assessed as reduction in EGF-induced AKT phosphorylation at Thr308 residue up to 3 uM after 4 hrs by immunoblotting method; assay type: cell-based
# [21] = target: T1, Epidermal growth factor receptor; assay: Inhibition of EGFR in human A549 cells assessed as reduction in EGF-induced eIF4E phosphorylation at Ser209 residue up to 3 uM after 4 hrs by immunoblotting method; assay type: cell-based
# [22] = target: T1, Epidermal growth factor receptor; assay: Inhibition of EGFR in human A549 cells assessed as reduction in EGF-induced 4EBP1 phosphorylation at Thr37/46 site up to 3 uM after 4 hrs by immunoblotting method; assay type: cell-based
# PC-9 [23] = assay: Cell cycle arrest in human PC9 cells assessed as accumulation at G0/G1 phase at 0.03 to 1 uM after 24 hrs by propidium iodide/RNase staining-based flow cytometry; assay type: functional
# NCI-H1975 [24] = assay: Induction of apoptosis in human NCI-H1975 cells assessed as increase in cleaved PARP expression level at 300 nM to 1 uM after 24 hrs by Western blot method; assay type: functional, cell-based
# NCI-H1975 [25] = assay: Induction of apoptosis in human NCI-H1975 cells assessed as increase in cleaved caspase-3 expression level at 300 nM to 1 uM after 24 hrs by Western blot method; assay type: functional, cell-based
# PC-9 [26] = assay: Induction of apoptosis in human PC9 cells assessed as increase in cleaved PARP expression level at 300 nM to 1 uM after 24 hrs by Western blot method; assay type: functional, cell-based
# A549 = assay: Induction of apoptosis in human A549 cells assessed as increase in cleaved caspase-3 expression level up to 1 uM after 24 hrs by Western blot method; assay type: functional, cell-based
# NCI-H3122 [27] = assay: Antitumor activity against human NCI-H3122 cells xenografted in po dosed nu/nu mouse assessed as decrease in cell proliferation administered for 28 days by Ki67 staining-based immunohistochemical analysis; assay type: functional, organism-based
# [28] = system: ALK tyrosine kinase receptor (Homo sapiens), Q9UM73 [C1156Y]
# T1 sequence (P00533 whole entry, the tested form may be a part): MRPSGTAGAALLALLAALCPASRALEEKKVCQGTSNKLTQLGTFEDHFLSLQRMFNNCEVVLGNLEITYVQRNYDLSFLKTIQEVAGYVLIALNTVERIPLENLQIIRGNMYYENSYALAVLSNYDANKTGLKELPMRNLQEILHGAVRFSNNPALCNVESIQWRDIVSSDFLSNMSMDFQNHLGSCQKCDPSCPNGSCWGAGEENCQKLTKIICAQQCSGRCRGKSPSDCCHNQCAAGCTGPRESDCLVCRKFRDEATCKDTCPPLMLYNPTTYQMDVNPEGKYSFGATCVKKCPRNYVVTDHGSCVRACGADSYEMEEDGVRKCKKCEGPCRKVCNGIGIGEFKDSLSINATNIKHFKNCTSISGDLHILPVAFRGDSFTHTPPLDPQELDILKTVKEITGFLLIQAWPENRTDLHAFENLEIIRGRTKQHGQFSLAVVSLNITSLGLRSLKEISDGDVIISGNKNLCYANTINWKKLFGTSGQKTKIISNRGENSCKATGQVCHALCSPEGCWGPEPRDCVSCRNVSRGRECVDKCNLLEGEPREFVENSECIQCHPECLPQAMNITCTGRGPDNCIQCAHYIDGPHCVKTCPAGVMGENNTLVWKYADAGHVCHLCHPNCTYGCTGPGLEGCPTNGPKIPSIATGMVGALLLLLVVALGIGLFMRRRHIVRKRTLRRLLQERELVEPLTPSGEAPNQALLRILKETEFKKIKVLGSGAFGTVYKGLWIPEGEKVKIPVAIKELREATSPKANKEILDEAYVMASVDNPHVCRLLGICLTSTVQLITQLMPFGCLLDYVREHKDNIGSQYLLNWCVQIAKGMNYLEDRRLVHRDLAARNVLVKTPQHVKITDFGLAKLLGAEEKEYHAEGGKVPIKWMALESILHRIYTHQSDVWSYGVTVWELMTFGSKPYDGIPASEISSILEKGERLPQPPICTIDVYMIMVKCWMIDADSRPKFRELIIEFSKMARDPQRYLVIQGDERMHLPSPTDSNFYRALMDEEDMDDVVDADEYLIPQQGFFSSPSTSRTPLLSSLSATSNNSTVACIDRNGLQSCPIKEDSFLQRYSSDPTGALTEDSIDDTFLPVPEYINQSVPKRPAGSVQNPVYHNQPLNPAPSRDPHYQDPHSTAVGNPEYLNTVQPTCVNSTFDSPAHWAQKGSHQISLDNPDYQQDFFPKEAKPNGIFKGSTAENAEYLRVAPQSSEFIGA
# Epidermal growth factor receptor (Homo sapiens, UniProt P00533, L858R/T790M), sequence (P00533 25-1210 T790M/L858R limits assumed): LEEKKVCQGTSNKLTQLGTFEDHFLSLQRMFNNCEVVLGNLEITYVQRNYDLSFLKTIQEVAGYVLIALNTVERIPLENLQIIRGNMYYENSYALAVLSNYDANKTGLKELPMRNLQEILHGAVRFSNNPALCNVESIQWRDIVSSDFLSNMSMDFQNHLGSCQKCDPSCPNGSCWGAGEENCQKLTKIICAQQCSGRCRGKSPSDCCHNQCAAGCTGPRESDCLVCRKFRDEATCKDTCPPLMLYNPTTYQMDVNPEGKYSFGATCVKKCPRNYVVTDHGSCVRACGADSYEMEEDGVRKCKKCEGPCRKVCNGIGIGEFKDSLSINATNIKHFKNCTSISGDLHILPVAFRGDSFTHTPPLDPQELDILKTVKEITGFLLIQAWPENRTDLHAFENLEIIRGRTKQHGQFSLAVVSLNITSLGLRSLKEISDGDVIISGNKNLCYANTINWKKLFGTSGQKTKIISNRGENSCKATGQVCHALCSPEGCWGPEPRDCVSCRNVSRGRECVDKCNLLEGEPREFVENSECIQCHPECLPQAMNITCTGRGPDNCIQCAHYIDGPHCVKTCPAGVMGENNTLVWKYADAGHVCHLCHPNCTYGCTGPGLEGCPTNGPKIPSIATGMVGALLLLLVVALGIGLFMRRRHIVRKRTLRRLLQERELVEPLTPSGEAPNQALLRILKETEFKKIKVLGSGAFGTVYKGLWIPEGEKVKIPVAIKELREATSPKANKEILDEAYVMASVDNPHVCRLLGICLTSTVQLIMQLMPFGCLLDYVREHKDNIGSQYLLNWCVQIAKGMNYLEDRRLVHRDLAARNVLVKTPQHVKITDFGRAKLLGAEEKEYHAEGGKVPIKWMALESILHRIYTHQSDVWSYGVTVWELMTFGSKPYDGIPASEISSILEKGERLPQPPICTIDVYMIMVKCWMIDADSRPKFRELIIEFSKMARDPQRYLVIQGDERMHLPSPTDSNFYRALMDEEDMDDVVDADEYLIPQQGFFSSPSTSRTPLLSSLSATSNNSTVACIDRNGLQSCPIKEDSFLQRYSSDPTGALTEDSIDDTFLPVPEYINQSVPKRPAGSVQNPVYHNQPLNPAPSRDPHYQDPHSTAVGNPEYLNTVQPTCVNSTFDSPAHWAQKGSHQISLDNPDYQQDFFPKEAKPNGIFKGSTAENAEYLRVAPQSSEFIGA
# Epidermal growth factor receptor (Homo sapiens, UniProt P00533, L858R), sequence (P00533 25-1210 L858R limits assumed): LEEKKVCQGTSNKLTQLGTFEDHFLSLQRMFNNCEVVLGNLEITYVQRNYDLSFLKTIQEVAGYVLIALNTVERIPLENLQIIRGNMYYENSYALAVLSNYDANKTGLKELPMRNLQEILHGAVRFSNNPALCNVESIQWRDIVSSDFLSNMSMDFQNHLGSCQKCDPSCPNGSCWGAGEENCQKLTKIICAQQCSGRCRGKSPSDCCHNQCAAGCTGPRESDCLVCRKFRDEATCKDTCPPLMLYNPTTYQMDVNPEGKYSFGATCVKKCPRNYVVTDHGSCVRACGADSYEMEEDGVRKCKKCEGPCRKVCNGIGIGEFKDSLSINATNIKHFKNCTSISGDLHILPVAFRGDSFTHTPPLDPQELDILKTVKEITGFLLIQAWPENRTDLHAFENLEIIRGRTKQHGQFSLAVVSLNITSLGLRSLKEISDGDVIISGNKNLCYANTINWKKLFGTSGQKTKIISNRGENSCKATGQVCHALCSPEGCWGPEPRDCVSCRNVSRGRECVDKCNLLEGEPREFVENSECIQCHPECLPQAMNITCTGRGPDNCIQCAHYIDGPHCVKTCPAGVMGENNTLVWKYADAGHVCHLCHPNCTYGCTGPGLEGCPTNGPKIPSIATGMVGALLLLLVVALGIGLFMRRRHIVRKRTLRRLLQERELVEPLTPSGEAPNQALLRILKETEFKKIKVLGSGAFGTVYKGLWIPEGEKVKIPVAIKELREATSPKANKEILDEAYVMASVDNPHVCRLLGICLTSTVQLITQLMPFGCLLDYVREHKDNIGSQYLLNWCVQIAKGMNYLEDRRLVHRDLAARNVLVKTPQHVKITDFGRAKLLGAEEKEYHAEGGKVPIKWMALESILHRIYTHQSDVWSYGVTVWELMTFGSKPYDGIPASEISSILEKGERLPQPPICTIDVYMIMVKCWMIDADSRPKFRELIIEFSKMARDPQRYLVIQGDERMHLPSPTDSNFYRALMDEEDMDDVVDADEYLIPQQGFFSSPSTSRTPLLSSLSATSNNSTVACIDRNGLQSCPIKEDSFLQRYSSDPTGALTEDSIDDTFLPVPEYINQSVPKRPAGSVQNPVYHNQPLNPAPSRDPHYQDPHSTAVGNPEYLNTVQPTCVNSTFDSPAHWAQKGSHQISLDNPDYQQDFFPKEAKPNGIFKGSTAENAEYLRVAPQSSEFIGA
# Epidermal growth factor receptor (Homo sapiens), P00533 [T790M], sequence (P00533 whole entry T790M, the tested form may be a part): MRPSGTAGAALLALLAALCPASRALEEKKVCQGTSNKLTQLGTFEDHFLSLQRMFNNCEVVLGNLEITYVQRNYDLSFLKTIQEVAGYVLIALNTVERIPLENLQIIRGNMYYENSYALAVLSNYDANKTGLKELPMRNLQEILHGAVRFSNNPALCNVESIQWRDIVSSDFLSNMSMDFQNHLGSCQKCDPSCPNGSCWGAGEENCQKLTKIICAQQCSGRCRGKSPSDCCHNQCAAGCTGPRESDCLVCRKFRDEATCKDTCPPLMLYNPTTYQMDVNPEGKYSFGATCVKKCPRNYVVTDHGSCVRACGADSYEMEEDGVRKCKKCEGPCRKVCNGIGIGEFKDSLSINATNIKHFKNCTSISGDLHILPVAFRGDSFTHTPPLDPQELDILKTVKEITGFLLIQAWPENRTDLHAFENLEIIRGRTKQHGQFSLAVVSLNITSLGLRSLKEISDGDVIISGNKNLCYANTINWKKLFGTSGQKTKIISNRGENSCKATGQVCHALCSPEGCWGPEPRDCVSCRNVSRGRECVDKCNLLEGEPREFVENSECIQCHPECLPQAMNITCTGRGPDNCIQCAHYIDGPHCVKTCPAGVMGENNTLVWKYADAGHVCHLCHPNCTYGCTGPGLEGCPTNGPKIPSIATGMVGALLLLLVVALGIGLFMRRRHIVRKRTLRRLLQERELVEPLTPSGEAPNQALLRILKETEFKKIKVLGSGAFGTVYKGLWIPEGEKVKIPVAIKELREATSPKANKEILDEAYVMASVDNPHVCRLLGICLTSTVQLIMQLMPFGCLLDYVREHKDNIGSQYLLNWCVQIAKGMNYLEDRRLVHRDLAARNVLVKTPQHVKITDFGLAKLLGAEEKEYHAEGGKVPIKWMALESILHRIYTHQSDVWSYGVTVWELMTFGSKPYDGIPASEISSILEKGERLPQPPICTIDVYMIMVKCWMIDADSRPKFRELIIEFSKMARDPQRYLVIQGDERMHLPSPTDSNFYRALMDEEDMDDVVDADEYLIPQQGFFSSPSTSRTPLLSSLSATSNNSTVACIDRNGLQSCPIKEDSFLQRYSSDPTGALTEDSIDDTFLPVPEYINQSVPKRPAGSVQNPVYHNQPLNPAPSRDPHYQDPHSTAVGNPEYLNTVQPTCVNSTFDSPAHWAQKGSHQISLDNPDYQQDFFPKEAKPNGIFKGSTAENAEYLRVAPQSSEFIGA
compound,measurement,setting,value
C=CC(=O)Nc1cc(Nc2ncc(Cl)c(Nc3ccccc3S(=O)(=O)C(C)C)n2)c(OC)cc1N1CCCN(C)CC1,pIC50,[1],7.08
same,pIC50,[2],8.44
same,pIC50,[3],8.01
same,pIC50,[4],9.04
same,GI50 at 72 h,[5],1200 nM
same,GI50,[6],16 nM
same,GI50,[7],8 nM
same,GI50,[8],1100 nM
same,GI50,NCI-H1975 [9],15 nM
same,GI50,HCC827,6.2 nM
same,GI50,NCI-H3255,31 nM
same,GI50,NCI-H3122 [10],< 0.3 nM
same,GI50,NCI-H2228,28 nM
same,GI50 at 72 h,[11],1800 nM
same,AUC(0-inf),[12],720 ng·h/mL
same,MRT last,[13],56.8 min
same,Tmax,[14],1.02 min
same,AUC(0-inf),[15],1300 ng·h/mL
same,MRT last,[16],247 min
same,inhibition,[17],Active
same,inhibition,[18],Active
same,inhibition,[19],Active
same,inhibition,[20],inactive
same,inhibition,[21],inactive
same,inhibition,[22],inactive
same,Activity,PC-9 [23],Active
same,Activity,NCI-H1975 [24],Active
same,Activity,NCI-H1975 [25],Active
same,Activity,PC-9 [26],Active
same,Activity,A549,inactive
same,Activity,NCI-H3122 [27],Dose-dependent effect
same,GI50,[28],6.9 nM
